“Also recorded” adds a separate entry of the source.
Assays:
[1] = tested on: clients from E. coli JM109 cells; assay: co-affinity assay coupled to LC-MS, clients from E. coli JM109; assay type: binding
How it was run: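 Pull-down bait was His-tagged Hsp70 (wild type or linker-swap variant), immobilised on cobalt resin in TBS (10 mM Tris-HCl pH 7.5, 50 mM NaCl, 10 mM imidazole) for 4 h at 4 °C, then washed 5×. E. coli JM109 lysate (prey) was added overnight at 4 °C, followed by 5 washes. Elution used 290 mM imidazole. Eluates were run on silver-stained SDS-PAGE; unique bands were excised and identified by LC-MS.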

[2] = tested on: clients from E. coli ΔdnaK52 cells; assay: co-affinity assay coupled to LC-MS, clients from E. coli ΔdnaK52; assay type: binding
DnaK = DnaK (Escherichia coli, UniProt P0A6Y8); details: SPR; presence of ATP
Sequence of DnaK (P0A6Y8 whole entry): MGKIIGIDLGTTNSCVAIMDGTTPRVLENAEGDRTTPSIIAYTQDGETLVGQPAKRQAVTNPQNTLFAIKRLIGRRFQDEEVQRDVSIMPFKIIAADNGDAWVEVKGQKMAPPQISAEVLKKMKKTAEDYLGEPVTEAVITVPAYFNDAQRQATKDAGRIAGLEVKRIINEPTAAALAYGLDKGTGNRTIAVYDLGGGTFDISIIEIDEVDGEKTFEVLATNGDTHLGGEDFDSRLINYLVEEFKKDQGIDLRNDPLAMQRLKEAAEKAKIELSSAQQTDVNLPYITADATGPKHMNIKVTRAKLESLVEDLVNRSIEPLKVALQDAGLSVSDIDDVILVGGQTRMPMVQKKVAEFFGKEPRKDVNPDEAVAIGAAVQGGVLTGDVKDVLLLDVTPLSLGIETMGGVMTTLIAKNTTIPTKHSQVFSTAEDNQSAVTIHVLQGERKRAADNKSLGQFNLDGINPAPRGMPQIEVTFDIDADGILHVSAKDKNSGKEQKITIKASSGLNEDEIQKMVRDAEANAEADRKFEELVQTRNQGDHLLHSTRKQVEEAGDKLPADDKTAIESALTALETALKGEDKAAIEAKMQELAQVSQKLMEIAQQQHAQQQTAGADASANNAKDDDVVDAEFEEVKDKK

proteins = details: ref [33]; cited from earlier work
PfHsp70-1 [3] = biological target: T1, PfHsp70-1 (Plasmodium falciparum, UniProt Q8IB24); details: previous study, ref [10], cited from earlier work
T1 sequence (Q8IB24 1-677): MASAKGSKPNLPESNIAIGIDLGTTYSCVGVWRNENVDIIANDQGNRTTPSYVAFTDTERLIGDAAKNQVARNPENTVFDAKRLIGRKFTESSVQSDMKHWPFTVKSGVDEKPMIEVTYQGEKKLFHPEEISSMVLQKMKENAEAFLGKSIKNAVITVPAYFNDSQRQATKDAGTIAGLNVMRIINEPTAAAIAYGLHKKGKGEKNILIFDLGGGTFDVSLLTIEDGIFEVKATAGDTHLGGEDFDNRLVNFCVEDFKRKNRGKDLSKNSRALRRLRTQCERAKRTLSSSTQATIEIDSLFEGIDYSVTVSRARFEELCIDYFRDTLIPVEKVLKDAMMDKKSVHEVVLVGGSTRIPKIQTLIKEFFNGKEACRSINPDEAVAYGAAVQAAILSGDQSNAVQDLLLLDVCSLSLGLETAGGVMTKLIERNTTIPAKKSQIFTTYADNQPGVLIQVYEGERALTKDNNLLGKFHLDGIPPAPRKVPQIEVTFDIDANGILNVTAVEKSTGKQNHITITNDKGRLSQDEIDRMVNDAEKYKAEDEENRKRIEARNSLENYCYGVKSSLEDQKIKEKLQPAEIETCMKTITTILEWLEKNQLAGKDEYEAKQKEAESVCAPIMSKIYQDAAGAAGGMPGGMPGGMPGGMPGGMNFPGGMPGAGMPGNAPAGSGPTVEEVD

PfHsp70-z = biological target: T2, PfHsp70-z (Plasmodium falciparum, UniProt Q8IC01); details: previous study, ref [10], cited from earlier work
T2 sequence (Q8IC01 1-873): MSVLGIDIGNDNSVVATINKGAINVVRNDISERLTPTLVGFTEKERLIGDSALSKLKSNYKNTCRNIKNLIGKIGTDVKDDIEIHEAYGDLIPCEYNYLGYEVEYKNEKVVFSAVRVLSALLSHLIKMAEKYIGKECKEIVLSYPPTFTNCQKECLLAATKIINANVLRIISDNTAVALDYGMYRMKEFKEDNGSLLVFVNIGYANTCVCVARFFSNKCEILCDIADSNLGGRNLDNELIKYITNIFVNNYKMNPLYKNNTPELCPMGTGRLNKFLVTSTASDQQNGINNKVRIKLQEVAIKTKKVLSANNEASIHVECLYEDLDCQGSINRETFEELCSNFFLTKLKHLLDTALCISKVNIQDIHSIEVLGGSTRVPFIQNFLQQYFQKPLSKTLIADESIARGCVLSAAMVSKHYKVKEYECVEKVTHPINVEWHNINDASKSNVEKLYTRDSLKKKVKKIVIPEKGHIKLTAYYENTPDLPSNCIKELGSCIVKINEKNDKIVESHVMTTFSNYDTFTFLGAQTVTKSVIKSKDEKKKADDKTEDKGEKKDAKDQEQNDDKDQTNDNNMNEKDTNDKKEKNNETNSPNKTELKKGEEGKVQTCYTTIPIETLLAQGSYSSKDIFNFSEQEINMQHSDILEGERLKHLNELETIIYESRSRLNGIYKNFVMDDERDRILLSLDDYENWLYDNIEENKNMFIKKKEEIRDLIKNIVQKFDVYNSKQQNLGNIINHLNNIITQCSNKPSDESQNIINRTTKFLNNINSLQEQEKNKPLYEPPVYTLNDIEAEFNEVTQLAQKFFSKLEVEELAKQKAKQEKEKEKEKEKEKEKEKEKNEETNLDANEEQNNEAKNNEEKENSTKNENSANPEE

PfHsp70-1 [4] = biological target: T1, PfHsp70-1; assay: SPR self-association, immobilised ligand PfHsp70-1; assay type: binding

With DnaK: E. coli Hsp70, recombinant the “association with CH60/GroEL” value [1] was “not with DnaK”, the “pI of a further group of clients” value [1] was “around 9.5” and the “pI of majority of clients” value [1] was 5.5–6.0. The “pI of some unique clients” value [1] was “above 10”, the “size of most clients” value [1] was “around 50 kDa” and the “number of unique clients” value ([1]; unique relative to the other chaperone) was 41 clients. The “association with CH60/GroEL” value [2] was “associated with DnaK within the E. coli ΔdnaK52 cell background”, the “number of clients bound” value [2] was 110 clients and the “size of another prominent client cluster” value [2] was “above 100 kDa”. The “effect of ATP on self-association” value (DnaK) was “promoted by ATP” and the “number of aggregation-prone (unstable) clients” value (proteins) was ~180 proteins.
For GFRLLLMYRF, the “effect of nucleotide on peptide affinity” value (PfHsp70-1 [3]) is listed as “regulated by ADP/ATP” and the “effect of nucleotide on peptide binding” value (PfHsp70-z) is listed as “nucleotide independent”.
For GFRNNNMYRF, the “effect of nucleotide on peptide affinity” value (PfHsp70-1 [3]) is listed as “regulated by ADP/ATP”, the peptide preference (PfHsp70-1 [3]; vs GFRLLLMYRF) is listed as “preferentially bind to the Asp-enriched peptide” and the “effect of nucleotide on peptide binding” value (PfHsp70-z) is listed as “nucleotide independent”. For the same substance, the peptide preference (PfHsp70-z; vs GFRLLLMYRF) was “preferentially bind to the Asp-enriched peptide”.
For “PfHsp70-1: canonical cytosolic Hsp70 chaperone of Plasmodium falciparum, recombinant”, the “self-association without nucleotide vs ADP” value (PfHsp70-1 [4]) was “comparable affinity in the absence of nucleotide and in the presence of ADP” and the “effect of ATP on self-association” value (PfHsp70-1 [4]; ATP vs apo- or ADP-states) was “tenfold increase; also recorded: promoted by ATP”.

— paper PMC11066147 (Heliyon, 2024)
